# Source: PubChem BioAssay
# Most compounds without a hit are left out; they make up all but 4.2% or so of the library.
# TAAR1 agonist: agonists of human TAAR1; Q96RJ0; CHO RD-HGA16 TAAR1, Fluo-8 calcium fluorescence; vehicle wells 0%, saturating PEA agonist 100%; activation, % at 3 µM; 360,000 tested, 0.99% active; AID 624467;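 active = activation above the mean activation of all test compounds in the run plus 3 SD, cut at about 38% in these data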
# Target sequence (Q96RJ0 whole entry, looked up): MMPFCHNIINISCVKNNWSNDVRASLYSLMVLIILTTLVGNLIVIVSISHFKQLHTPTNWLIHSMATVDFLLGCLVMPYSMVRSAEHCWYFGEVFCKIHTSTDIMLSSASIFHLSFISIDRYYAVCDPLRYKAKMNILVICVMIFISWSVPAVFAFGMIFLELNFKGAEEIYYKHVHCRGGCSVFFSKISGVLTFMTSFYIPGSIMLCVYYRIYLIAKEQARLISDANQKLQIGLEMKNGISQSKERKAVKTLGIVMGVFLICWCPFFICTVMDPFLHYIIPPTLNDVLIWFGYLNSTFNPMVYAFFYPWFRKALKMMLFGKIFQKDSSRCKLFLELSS
#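 System: CHO RD-HGA16 cells carrying human TAAR1 plus Gα16; Incubation: 17-24 h seeding, 75 min 37 °C dye, 30 min RT; Measured by: Fluo-8 fluorescence, 5 s baseline then 140 s kinetic read; Control set: DMSO and PEA EC100; Replication: single well for each compound.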
# CHO parental Ca: counter-screen for OX1R antagonists: effect in parental CHO cells; parental CHO-K1, ATP-induced calcium, Fluo-8 fluorescence; 330,000 tested, 0.63% active; AID 463079; inhibition, % at 5.6 µM;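 active = inhibition above that plate's mean sample inhibition plus 3 SD, cut at about 26% in these data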
#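 Assay system – parental CHO cells · Reagent – ATP stimulus · Detection – intracellular calcium via Fluo-8 no-wash fluorescent dye · Evaluation – percent inhibition of ATP-evoked calcium rise, normalized to controls · Controls – ATP wells versus no-ATP DMSO wells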
# TAAR1 antagonist: human TAAR1 antagonism. Q96RJ0. AID 624466. CHO RD-HGA16 TAAR1, Fluo-8 calcium fluorescence, antagonist. inhibition, % at 3 µM. 360,000 tested, 1.5% active;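 active = inhibition above a per-plate cutoff, the mean inhibition of test compounds on that plate plus 3 SD, cut at about 49% in these data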
#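 Test system – hTAAR1-expressing CHO RD-HGA16 cells, Gα16-coupled · Reagent – β-PEA at EC80 concentration, post-compound challenge · Compound dosing – 3 µM, single point · Timing – 140 s kinetic read after compound, 140 s after agonist · Detection – Fluo-8 intracellular calcium dye fluorescence, real-time kinetic reads · Control set – DMSO and EC80 PEA controls · Repeats – n of 1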
# GalR3 antag: human GalR3 antagonism. O60755. HEK293 GalR3-CNG cAMP membrane potential fluorescence; galR3 body fused to GalR1 C-terminus. inhibition, % at 3 µM. 360,000 tested, 0.44% active;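 active = inhibition above the screen-wide average plus 3 SD, cut at about 13% in these data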;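 also: forskolin and galanin both at EC90 stimulate the cells; cAMP rise reported by CNG channel membrane potential dye signal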
# Target sequence (O60755 1-299 limits assumed): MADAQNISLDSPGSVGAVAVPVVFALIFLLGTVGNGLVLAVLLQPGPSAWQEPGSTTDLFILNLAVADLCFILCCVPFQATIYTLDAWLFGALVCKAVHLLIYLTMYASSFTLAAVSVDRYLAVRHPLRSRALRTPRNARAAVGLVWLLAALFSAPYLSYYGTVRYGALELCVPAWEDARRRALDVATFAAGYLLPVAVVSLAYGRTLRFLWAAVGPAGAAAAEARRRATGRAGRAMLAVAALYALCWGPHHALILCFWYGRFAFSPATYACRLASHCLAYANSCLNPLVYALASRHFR
# OX1R antag-1: antagonists of human orexin 1 receptor. inhibition, % at 5 µM. 330,000 tested, 0.43% active. CHO/OX1R cells, Fluo-8 calcium fluorescence, orexin A. O43613;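 active = inhibition above its plate's threshold, mean inhibition of all tested compounds on the plate plus 3 SD, cut at about 37% in these data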
# OX1R antag-2: OX1R (human) antagonism; inhibition, % at 6.6 µM; 330,000 tested, 1.8% active; O43613; OX1R-expressing cells, FRET antagonist read-out; in the data active = inhibition mostly above about 38%, no sharp cut-off; inactive = mostly below about 40%
# Numbers stand for hits; - = inactive; . = not tested or not shown.
SMILES,TAAR1 agonist,CHO parental Ca,TAAR1 antagonist,GalR3 antag,OX1R antag-1,OX1R antag-2
NS(=O)(=O)c1cccc(NC(=O)COC(=O)C2(c3cccc(F)c3)CCCC2)c1,-,-,52,-,-,-
COc1ccccc1N(CC(O)Cn1c(C)nc2ccccc21)S(=O)(=O)c1ccccc1 (stereo unspecified),-,-,-,-,-,63
COC(CNC(=O)C1CCN(S(=O)(=O)c2cccc3nsnc23)CC1)OC,-,-,-,-,-,-
CC(C)NC(=O)c1ccccc1NS(=O)(=O)c1ccc(Br)s1,-,.,-,-,.,.
C[C@H](NC(=O)OCc1ccccc1)C(=O)N[C@@H](Cc1c[nH]c2ccccc12)C(=O)O,-,-,-,-,-,-
COC(=O)c1ccc(-c2n[nH]c(=O)c3ccccc23)cc1,-,-,-,-,-,43
Cc1onc(-c2ccccc2Cl)c1C(=O)Nc1cccc(S(=O)(=O)N2CCOCC2)c1,-,-,-,-,-,-
O=C1OCCC1Sc1nc2ccccc2c(=O)n1Cc1ccccc1 (stereo unspecified),-,-,-,-,-,-
Cc1cccc2cc(C#N)c(NCCNS(=O)(=O)c3ccccc3)nc12,-,-,-,-,-,58
CCOC(=O)c1c(C)c(C(=O)NCc2ccco2)c(C)n1Cc1ccccc1,.,-,.,.,-,-
O=C(Nc1ccc(-c2nc3ccccc3s2)c(O)c1)C1=COCCO1,-,-,-,-,-,-
COc1cc(/C=N/NC(=O)c2ccc(C)nc2)cc([N+](=O)[O-])c1O,-,-,-,-,-,42.8
CCCS(=O)(=O)c1c(S(=O)(=O)CCC)c2ccc(C(N)=O)cn2c1C(=O)c1ccccc1,-,.,-,-,.,.
O=C(NCCc1ccccc1)C(=O)NCC1OCCCN1S(=O)(=O)c1cc(F)ccc1F (stereo unspecified),40,-,-,-,-,-
CSCCC(NS(=O)(=O)c1ccc(Cl)cc1)C(=O)OCC(=O)N(C(C)C)C(C)C (stereo unspecified),-,-,-,-,-,-
COc1ccc2cc(C(=O)O)ccc2c1,-,-,-,-,-,-
O=C(Nc1cccc(Cl)c1Cl)c1snnc1-c1ccccc1,-,-,-,-,-,-
O=C(Nc1ccccc1C(=O)NC(Cc1c[nH]c2ccccc12)C(=O)O)c1ccco1 (stereo unspecified),-,-,-,-,-,-
O=C(c1ccc(Cn2c(=S)[nH]c3ccccc3c2=O)cc1)N1CCN(c2ccccn2)CC1,-,-,57,-,-,-
CC(C)CC(C(=O)OCC(=O)Nc1ncc(Cl)cc1Cl)N1C(=O)c2ccccc2C1=O (stereo unspecified),-,-,-,-,-,-
O=C(CNc1ccccc1F)Nc1cc(S(=O)(=O)N2CCCCC2)ccc1Cl,-,-,-,-,-,-
Brc1c(-c2ccccc2)nc2n1Cc1ccccc1-2,-,-,-,-,-,64
COCCN1C(=O)c2ccccc2C1c1nnnn1Cc1ccccc1 (stereo unspecified),-,.,-,-,.,.
COc1ccc2oc(C(=O)OC(C)C(=O)NCc3ccccc3)c(C)c2c1 (stereo unspecified),-,-,-,-,-,-
Nc1c(C(=O)NCc2ccc3c(c2)OCO3)c2nc3ccccc3nc2n1CCCN1CCOCC1,-,33,-,-,-,-
SMILES,TAAR1 agonist,CHO parental Ca,TAAR1 antagonist,GalR3 antag,OX1R antag-1,OX1R antag-2
O=C(/C=C/c1ccccc1[N+](=O)[O-])NCc1cccnc1,-,-,-,-,-,61.3
CC(C)Cn1c(N)c(C(=O)COC(=O)CC23CC4CC(CC(C4)C2)C3)c(=O)n(C)c1=O,-,61.4,-,-,71.1,-
Cc1[nH]c2ccccc2c1/C=N/NC(=O)c1cc(-c2cccs2)[nH]n1,-,-,58,-,-,57
Cc1c(C)c2c(OCC(=O)Nc3ccc(CCO)cc3)cc3c(c2oc1=O)CCC(C)(C)O3,-,-,51,-,-,-
CC1(C)N([O-])C(c2ccccc2)=C[N+](=O)C1(C)C,-,-,-,-,-,-
CC1Cc2cc(-c3csc(NC(=O)Cc4ccccc4)n3)ccc2N1S(C)(=O)=O (stereo unspecified),-,-,54,-,-,-
CCO[C@@H]1OC(C(=O)NCc2nc3ccccc3[nH]2)=C[C@H](c2ccccc2)[C@H]1CCCO,-,-,-,-,-,-
COc1cc(CN2C[C@@H](CO)O[C@@H](n3cnc4c(Nc5ccccc5)ncnc43)C2)cc(OC)c1OC,-,.,60.5,-,.,.
CN(CC(O)Cn1c2ccccc2c2ccccc21)S(C)(=O)=O (stereo unspecified),-,-,-,-,-,-
Cn1c(=O)c(=O)n(C)c2cc(S(=O)(=O)N3CCOc4ccccc43)ccc21,-,-,-,-,-,-
CCCn1c2c(c(=N)c3c1CCC3)CCC2,-,-,-,-,-,-
O=C1NC(=S)S/C1=C\c1cc(Cl)ccc1Cl,-,.,-,-,.,.
CCCCN(CC)CCNC(=O)C1CCN(S(=O)(=O)c2cccc3nsnc23)CC1,-,-,-,-,-,51
O=C(Nc1ccc2c(c1)OCO2)c1cnn2c1NC(c1ccco1)CC2C(F)(F)F (stereo unspecified),-,46.8,-,-,-,-
Oc1ccc(Cl)cc1Nc1nc(NCC2CCCO2)c2ccccc2n1 (stereo unspecified),-,-,57,-,-,-
CN(C)CCCN(C(=O)c1ccc2c(c1)CCCC2)c1nc2cc3c(cc2s1)OCO3,41,-,-,-,-,-
O=C(Nc1nc2n(n1)C(c1ccccc1)C=C(c1ccccc1)N2)c1ccco1 (stereo unspecified),-,-,-,-,-,50
CCN(CC)c1ccc2c(c1)CCCN2,.,-,.,.,-,85
COc1ccc(-n2nnnc2C(c2cccc(OC)c2OC)N2CCN(C/C=C/c3ccccc3)CC2)cc1 (stereo unspecified),-,.,-,-,.,.
CC1(C)C(C=C(Cl)Cl)C1C(=O)Nc1ccc([N+](=O)[O-])cc1 (stereo unspecified),-,50,-,-,-,-
C[C@@H]1CN([C@H](C)CO)C(=O)CCCn2nncc2CO[C@@H]1CN(C)C(=O)Nc1ccc(N2CCCCC2)cc1,-,.,-,-,.,.
COc1cc(/C=N/NC(=O)Cc2ccccc2)ccc1Oc1ccc([N+](=O)[O-])cc1[N+](=O)[O-],-,28.6,-,-,-,-
O=C(N=Nc1c(O)[nH]c2ccccc12)c1cc(-c2cccs2)[nH]n1,-,-,-,-,-,66
CCOP(=O)(OCC)C(NC(=O)Nc1ccc(Cl)cc1)C(N)=O (stereo unspecified),-,-,-,-,-,-
O=C(Nc1ccccc1C(=O)N1CCOCC1)c1ccc([N+](=O)[O-])cc1,-,-,-,-,-,47
SMILES,TAAR1 agonist,CHO parental Ca,TAAR1 antagonist,GalR3 antag,OX1R antag-1,OX1R antag-2
CCCC(=O)Nc1nc(-c2ccc3c(c2)OCCO3)cs1,-,-,-,-,-,-
Cc1ccc(C(=O)NCC(c2ccco2)N2CCc3ccccc3C2)cc1C (stereo unspecified),-,-,-,-,-,-
CCC(=O)OCCNc1cc(Sc2nc3ccccc3s2)c2nonc2c1[N+](=O)[O-],-,61,-,-,60,52
C=CCN(C)CC/C=C1\c2ccccc2CSc2ccccc21,-,-,-,-,-,-
COc1cccc2cc(C(C)N(CCCN3CCOCC3)C(=S)Nc3cccc(C)c3C)oc12 (stereo unspecified),39.2,-,-,-,-,-
O=C(CN1CCOCC1)NNC(=O)c1ccc([N+](=O)[O-])cc1,-,-,-,-,-,43
